Measured values taken from ChEMBL document CHEMBL1671633 (Antimicrob Agents Chemother, 2008).

Tests used:
[1] = AUC (0 to 24 hrs ) in healthy human at 400 mg, po qd measured on day 4 by HPLC; type: ADME, organism-based; set-up: time < 24 hr, dose 400 mg, route oral; details: plasma
[2] = Tmax in healthy human at 400 mg, po qd coadministered with 900 mg, po thrice weekly of rifapentine on day 5 post compound dose measured on day 19 post compound dose by HPLC; type: ADME, organism-based; details: in vivo
How it was run: (§1)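 Healthy volunteers took oral MXF 400 mg once daily with a continental breakfast (750 kcal, 20% fat). Sampling was on day 4 (after four doses, MXF alone) or on day 19 (with 900 mg RPT thrice weekly added from day 5; 72-h sampling). Plasma MXF was measured by validated HPLC with fluorescence detection (standard curve 0.20–15 µg/ml). Tmax was derived noncompartmentally.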

[3] = system: Homo sapiens; experiment: AUC (0 to 48 hrs) in healthy human assessed as 25-desacetyl-rifapentine level at 900 mg, po administered as a single dose measured on day 5 post compound dose by HPLC; type: ADME, organism-based, Plasma; set-up: dose 900 mg, time < 48 hr, route oral; details: in vivo
How it was run: (§2)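 Blood was drawn predose and at 2, 4, 6, 8, 10, 12, 24, 34 and 48 h after the first dose (day 5), and again on day 19 after 7 thrice-weekly doses (72-h sampling). Rifapentine and 25-desacetyl-rifapentine were measured by validated HPLC-UV with trimipramine as internal standard. Parameters came from noncompartmental analysis, with AUC truncated at 48 h.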

[4] = AUC (0 to 24 hrs ) in healthy human at 400 mg, po qd coadministered with 900 mg, po thrice weekly of rifapentine on day 5 post compound dose measured on day 19 post compound dose by HPLC; type: ADME, organism-based; set-up: time < 24 hr, dose 400 mg, route oral; details: plasma
[5] = system: Homo sapiens; experiment: Tmax in healthy human assessed as 25-desacetyl-rifapentine level at 900 mg, po administered as a single dose measured on day 5 post compound dose by HPLC; type: ADME, organism-based; details: in vivo
How it was run: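 Healthy volunteers took a single oral 900 mg rifapentine dose on day 5, after a continental breakfast (750 kcal, 20% fat), alongside ongoing 400 mg daily MXF. Plasma was sampled predose and at 2, 4, 6, 8, 10, 12, 24, 34 and 48 h. 25-desacetyl-RPT was measured by validated HPLC with UV detection and trimipramine internal standard. Tmax was derived noncompartmentally.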

[6] = system: Homo sapiens; experiment: AUC (0 to 48 hrs) in healthy human assessed as 25-desacetyl-rifapentine level at 900 mg, po thrice weekly measured on day 19 post compound dose by HPLC; type: ADME, organism-based, Plasma; set-up: dose 900 mg, time < 48 hr, route oral; details: in vivo; how it was run: as §2
[7] = system: Homo sapiens; experiment: Toxicity in healthy human assessed as incidence of adverse events at 400 mg, po qd coadministered with 900 mg, po thrice weekly of rifapentine on day 5 post compound dose measured on day 19 post compound dose; type: organism-based; details: in vivo
How it was run: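 Doses were given after a continental breakfast, with no other medications, alcohol or smoking allowed. Adherence was tracked by pill counts and medication diaries, and adverse events were recorded during and after dosing.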

[8] = Tmax in healthy human at 400 mg, po qd measured on day 4 by HPLC; type: ADME, organism-based; details: in vivo; how it was run: as §1
[9] = Cmax in healthy human at 400 mg, po qd coadministered with 900 mg, po thrice weekly of rifapentine on day 5 post compound dose measured on day 19 post compound dose by HPLC; type: ADME, organism-based; set-up: dose 400 mg, route oral; details: in vivo
[10] = Tmax in healthy human at 900 mg, po administered as a single dose measured on day 5 post compound dose by HPLC; type: ADME, organism-based; details: in vivo
How it was run: (§3)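 Healthy volunteers took oral RPT 900 mg thrice weekly, alongside MXF 400 mg daily, after a 750-kcal breakfast. Plasma was sampled over 48 h after the first RPT dose (day 5) and over 72 h after the seventh dose (day 19). RPT was measured by validated HPLC-UV with a trimipramine internal standard. Parameters were derived noncompartmentally, with AUC over 48 h, and compared as day 19/day 5 geometric mean ratios with 90% CI.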

[11] = system: Homo sapiens; experiment: Ratio of Volume of distribution in healthy human at 900 mg, po thrice weekly measured on day 19 post compound dose to Volume of distribution in healthy human at 900 mg, po administered as a single dose measured on day 5; details: in vivo
[12] = system: Homo sapiens; experiment: Volume of distribution in healthy human at 900 mg, po thrice weekly measured on day 19 post compound dose by HPLC; type: ADME, organism-based; details: in vivo; how it was run: as §2
[13] = Half life in healthy human at 900 mg, po thrice weekly measured on day 19 post compound dose by HPLC; type: ADME, organism-based; details: in vivo; how it was run: as §2
[14] = system: Homo sapiens; experiment: Ratio of Apparent oral clearance in healthy human at 900 mg, po thrice weekly measured on day 19 post compound dose to Apparent oral clearance in healthy human at 900 mg, po administered as a single dose measured on day 5; details: in vivo
[15] = system: Homo sapiens; experiment: Ratio of Tmax in healthy human at 900 mg, po thrice weekly measured on day 19 post compound dose to Tmax in healthy human at 900 mg, po administered as a single dose measured on day 5; details: in vivo
[16] = AUC (0 to 48 hrs) in healthy human at 900 mg, po administered as a single dose measured on day 5 post compound dose by HPLC; type: ADME, organism-based; set-up: time < 48 hr, dose 900 mg, route oral; details: plasma; how it was run: as §2
[17] = system: Homo sapiens; experiment: Volume of distribution in healthy human at 900 mg, po administered as a single dose measured on day 5 post compound dose by HPLC; type: ADME, organism-based; details: in vivo; how it was run: as §2
[18] = Apparent oral clearance in healthy human at 900 mg, po administered as a single dose measured on day 5 post compound dose by HPLC; type: ADME, organism-based; details: in vivo; how it was run: as §2
[19] = Apparent oral clearance in healthy human at 900 mg, po thrice weekly measured on day 19 post compound dose by HPLC; type: ADME, organism-based; details: in vivo; how it was run: as §2
[20] = Cmax in healthy human at 900 mg, po thrice weekly measured on day 19 post compound dose by HPLC; type: ADME, organism-based; set-up: dose 900 mg, route oral; details: in vivo; how it was run: as §2
[21] = system: Homo sapiens; experiment: Ratio of AUC (0 to 48 hrs) in healthy human at 900 mg, po thrice weekly measured on day 19 post compound dose to AUC (0 to 48 hrs) in healthy human at 900 mg, po administered as a single dose measured on day 5 post compound dose; type: ADME, organism-based; details: in vivo; how it was run: as §3
[22] = Half life in healthy human at 900 mg, po administered as a single dose measured on day 5 post compound dose by HPLC; type: ADME, organism-based; details: in vivo; how it was run: as §2
[23] = system: Homo sapiens; experiment: Ratio of Cmax in healthy human at 900 mg, po thrice weekly measured on day 19 post compound dose to Cmax in healthy human at 900 mg, po administered as a single dose measured on day 5; details: in vivo
[24] = Cmax in healthy human at 900 mg, po administered as a single dose measured on day 5 post compound dose by HPLC; type: ADME, organism-based; set-up: dose 900 mg, route oral; details: in vivo; how it was run: as §2
[25] = Tmax in healthy human at 900 mg, po thrice weekly measured on day 19 post compound dose by HPLC; type: ADME, organism-based; details: in vivo; how it was run: as §3
[26] = AUC (0 to 48 hrs) in healthy human at 900 mg, po thrice weekly measured on day 19 post compound dose by HPLC; type: ADME, organism-based; set-up: time < 48 hr, dose 900 mg, route oral; details: plasma; how it was run: as §2
[27] = system: Homo sapiens; experiment: Ratio of Half life in healthy human at 900 mg, po thrice weekly measured on day 19 post compound dose to Half life in healthy human at 900 mg, po administered as a single dose measured on day 5; details: in vivo

COc1c(N2C[C@@H]3CCCN[C@@H]3C2)c(F)cc2c(=O)c(C(=O)O)cn(C3CC3)c12 [MOXIFLOXACIN]
AUC at 24 h [1]: 41.9 µg·h/mL | Tmax [2]: 2.6 h | AUC [3]: 461.7 µg·h/mL | AUC at 24 h [4]: 34.4 µg·h/mL | Tmax [5]: 24.9 h | AUC [6]: 369.9 µg·h/mL | Activity [7]: Non-toxic | Tmax [8]: 2.37 h | Cmax [9]: 3330 ng/mL

CO[C@H]1/C=C/O[C@@]2(C)Oc3c(C)c(O)c4c(O)c(c(/C=N/N5CCN(C6CCCC6)CC5)c(O)c4c3C2=O)NC(=O)/C(C)=C\C=C\[C@H](C)[C@H](O)[C@@H](C)[C@@H](O)[C@@H](C)[C@H](OC(C)=O)[C@@H]1C [RIFAPENTINE]
Tmax [10]: 5.08 h | Ratio [11]: 1.07 | Vd [12]: 43.7 L | half-life [13]: 14.8 h | Ratio [14]: 1.36 | Ratio [15]: 0.93 | AUC(0-t) at 48 h [16]: 513 µg·h/mL | Vd [17]: 40.7 L | CL/F [18]: 26.5 mL/min | CL/F [19]: 36.2 mL/min | Cmax [20]: 21200 ng/mL | Ratio AUC [21]: 0.8 | half-life [22]: 18.5 h | Ratio [23]: 0.96 | Cmax [24]: 21900 ng/mL | Tmax [25]: 4.77 h | AUC at 48 h [26]: 410 µg·h/mL | Ratio [27]: 0.78
